Measurements as given in ChEMBL document CHEMBL4052832, “Selective Inhibitors of Human Neuraminidase 3” (J Med Chem, 2018).
The source made the active and inactive calls. The calls are words filed in the database; no cut-off is given here.

Legend:
[1] = Octanol-water partition coefficient, log D of compound at pH 7.4 at 10 uM after 2 hrs by LC-MS based shake flask analysis; format: physicochemical
How it was run: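 Shake-flask log D at pH 7.4. Octanol and 0.1 M Tris-HCl pH 7.4, mutually saturated. Compound at 10 μM in buffer with 0.1% DMSO, at two octanol:buffer ratios, each in triplicate.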

[2] = target: Sialidase-1 (Mus musculus) (UniProt O35657); test: Inhibition of NEU1 in NEU3/NEU4 double knockout C57BL6 mouse brain homogenate up to 150 uM using 4MU-NANA as substrate after 30 mins
How it was run: (§1)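 Brains from 12-week-old WT, neu1−/−, neu3−/− or neu3−/−neu4−/− mice, snap-frozen and homogenized in water; protein by Bradford. Acidic neuraminidase assayed at pH 4.6 using homogenate equal to 300 μg protein, inhibitor 0–150 μM and 200 μM 4MU-NANA, 37 °C for 30 min. Stopped with 0.4 M glycine pH 10.5. Activity relative to no-inhibitor, mean ± SD of 6–12 experiments.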

[3] = target: Sialidase NEU3/NEU4 (Mus musculus) (UniProt Q9JMH7+Q8BZL1); test: Inhibition of NEU3/NEU4 in NEU1 knockout C57BL6 mouse brain homogenate assessed as residual activity using 4MU-NANA as substrate after 30 mins relative to control; how it was run: as §1
[4] = target: Sialidase-1 (Mus musculus) (UniProt O35657); test: Inhibition of NEU1 in C57BL6 mouse brain homogenate assessed as residual activity at 10 uM using 4MU-NANA as substrate after 30 mins relative to control; how it was run: as §1
[5] = target: T1, Sialidase-3 (Homo sapiens, UniProt Q9UQ49); test: Inhibition of human N-terminal MBP-fused NEU3 expressed in Escherichia coli using GM3 as substrate preincubated for 15 mins followed by substrate addition measured after 30 mins by fluorescence based assay
T1 sequence (Q9UQ49 whole entry): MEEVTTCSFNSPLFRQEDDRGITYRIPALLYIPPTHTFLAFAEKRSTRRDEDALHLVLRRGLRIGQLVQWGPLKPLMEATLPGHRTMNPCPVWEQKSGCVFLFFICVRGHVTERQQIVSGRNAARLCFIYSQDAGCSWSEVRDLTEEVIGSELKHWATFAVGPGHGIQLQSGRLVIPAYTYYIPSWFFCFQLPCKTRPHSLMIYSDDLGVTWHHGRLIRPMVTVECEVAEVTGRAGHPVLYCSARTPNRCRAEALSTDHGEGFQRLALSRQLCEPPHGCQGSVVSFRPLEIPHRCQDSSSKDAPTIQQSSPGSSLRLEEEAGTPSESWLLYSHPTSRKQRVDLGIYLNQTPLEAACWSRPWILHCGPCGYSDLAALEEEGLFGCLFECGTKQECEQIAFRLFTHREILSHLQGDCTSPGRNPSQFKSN
How it was run: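 GM3 hydrolysis in 0.1 M sodium acetate pH 4.5. Serially diluted inhibitors preincubated with enzyme 15 min at 0 °C, then GM3 added to 500 μM for 30 min at 37 °C. Quenched with fresh 0.2 M sodium borate pH 10.2, then malononitrile added to form a fluorescent adduct with freed sialic acid; ex 357/em 434 nm.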

[6] = target: T1, Sialidase-3; test: Inhibition of human N-terminal MBP-fused NEU3 expressed in Escherichia coli using 4MU-NANA as substrate preincubated for 15 mins followed by substrate addition measured every minute for 30 mins by fluorescence based assay
[7] = target: T2, Sialidase-1 (Homo sapiens, UniProt Q99519); test: Inhibition of human CathA-IRES-6His-tagged NEU1 expressed in HEK293T cells using 4MU-NANA as substrate preincubated for 15 mins followed by substrate addition measured every minute for 30 mins by fluorescence based assay; format: cell-based; conditions: hek-293t
How it was run: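 Ki determination. Enzyme preincubated with serially diluted inhibitor 15 min at 0 °C, then serial 4MU-NANA concentrations added.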

[8] = target: T1, Sialidase-3; test: Inhibition of human N-terminal MBP-fused NEU3 expressed in Escherichia coli using 4MU-NANA as substrate preincubated for 15 mins followed by substrate addition measured after 30 mins by fluorescence based assay
[9] = target: T2, Sialidase-1; test: Inhibition of human CathA-IRES-6His-tagged NEU1 expressed in HEK293T cells using 4MU-NANA as substrate preincubated for 15 mins followed by substrate addition measured after 30 mins by fluorescence based assay; format: cell-based, HEK-293T
[10] = target: T3, Sialidase-4 (Homo sapiens, UniProt Q8WWR8); test: Inhibition of human N-terminal MBP-fused NEU4 expressed in Escherichia coli using 4MU-NANA as substrate preincubated for 15 mins followed by substrate addition measured after 30 mins by fluorescence based assay
T3 sequence (Q8WWR8 whole entry): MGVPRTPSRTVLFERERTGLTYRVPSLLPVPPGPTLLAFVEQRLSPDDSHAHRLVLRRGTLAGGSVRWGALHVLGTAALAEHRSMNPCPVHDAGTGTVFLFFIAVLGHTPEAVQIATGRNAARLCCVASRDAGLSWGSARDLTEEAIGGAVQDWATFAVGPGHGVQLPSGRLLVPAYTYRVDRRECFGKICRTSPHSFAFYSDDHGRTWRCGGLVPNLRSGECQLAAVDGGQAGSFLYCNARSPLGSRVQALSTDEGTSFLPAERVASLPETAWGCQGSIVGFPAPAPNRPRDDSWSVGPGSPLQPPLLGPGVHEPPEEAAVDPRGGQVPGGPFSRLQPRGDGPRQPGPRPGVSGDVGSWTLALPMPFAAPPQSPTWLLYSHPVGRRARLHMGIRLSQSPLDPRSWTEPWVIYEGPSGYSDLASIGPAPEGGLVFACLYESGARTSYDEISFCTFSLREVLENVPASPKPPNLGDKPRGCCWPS

Sequence of Sialidase NEU3/NEU4 (Mus musculus) (Q8BZL1 whole entry, looked up): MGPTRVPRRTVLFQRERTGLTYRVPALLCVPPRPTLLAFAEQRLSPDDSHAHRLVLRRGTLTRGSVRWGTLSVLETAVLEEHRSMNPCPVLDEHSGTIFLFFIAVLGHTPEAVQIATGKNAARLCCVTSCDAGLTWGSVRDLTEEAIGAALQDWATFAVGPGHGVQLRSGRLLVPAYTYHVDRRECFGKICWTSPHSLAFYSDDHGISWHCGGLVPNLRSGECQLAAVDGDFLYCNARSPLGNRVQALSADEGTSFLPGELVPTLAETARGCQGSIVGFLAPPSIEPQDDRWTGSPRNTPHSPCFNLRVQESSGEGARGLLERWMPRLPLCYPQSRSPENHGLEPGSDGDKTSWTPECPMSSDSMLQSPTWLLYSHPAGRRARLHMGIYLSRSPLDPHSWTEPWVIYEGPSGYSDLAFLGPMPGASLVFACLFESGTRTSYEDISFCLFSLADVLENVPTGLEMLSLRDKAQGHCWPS
Sequence of Sialidase NEU3/NEU4 (Mus musculus) (Q9JMH7 whole entry, looked up): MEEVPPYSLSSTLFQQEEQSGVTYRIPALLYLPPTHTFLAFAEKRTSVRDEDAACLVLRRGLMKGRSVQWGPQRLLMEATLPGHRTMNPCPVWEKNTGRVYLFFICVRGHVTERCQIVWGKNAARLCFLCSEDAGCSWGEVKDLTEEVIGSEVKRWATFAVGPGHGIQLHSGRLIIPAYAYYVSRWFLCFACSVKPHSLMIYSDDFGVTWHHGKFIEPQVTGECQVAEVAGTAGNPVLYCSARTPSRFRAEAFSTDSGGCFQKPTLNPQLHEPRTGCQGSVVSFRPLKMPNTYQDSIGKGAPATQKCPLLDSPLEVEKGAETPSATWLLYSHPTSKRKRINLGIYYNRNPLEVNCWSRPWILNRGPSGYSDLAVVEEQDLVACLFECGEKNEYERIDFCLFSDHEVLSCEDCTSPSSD

| logD at 2 h, 10 µM [1] | IC50 [8] | IC50 [9] | IC50 [10] | Structure (SMILES) | other results |
| --- | --- | --- | --- | --- | --- |
| 1.2 | 0.58 µM | > 500 µM | – | CC(=O)N[C@H]1[C@H]([C@H](O)[C@H](O)Cn2cc(-c3ccc(-c4ccccc4)cc3)nn2)OC(C(=O)O)=C[C@@H]1NC(=N)N | inhibition [2]: inactive; Activity [3]: 60%; Activity [4]: 85%; IC50 [5]: 3.8 µM; Ki [6]: 0.32 µM; Ki [7]: Not Active |
| – | – | > 500 µM | – | CC(=O)N[C@H]1[C@H]([C@H](O)[C@H](O)Cn2cc(-c3ccc(C(=O)O)cc3)nn2)OC(C(=O)O)=C[C@@H]1N=[N+]=[N-] | – |
| – | 1.1 µM | 240 µM | 3 µM | CC(=O)N[C@H]1[C@H]([C@H](O)[C@H](O)Cn2cc(-c3ccc(C(=O)O)cc3)nn2)OC(C(=O)O)=C[C@@H]1O | – |
| – | > 500 µM | > 500 µM | > 500 µM | CC(=O)N[C@H]1[C@H]([C@H](O)[C@H](O)Cn2cc(-c3ccc(C(=O)O)cc3)nn2)OC(C(=O)O)=C[C@@H]1N | – |

Second part, the compound before the results:

| Structure (SMILES) | logD at 2 h, 10 µM [1] | IC50 [8] | IC50 [9] | IC50 [10] | other results |
| --- | --- | --- | --- | --- | --- |
| CC(=O)N[C@H]1[C@H]([C@H](O)[C@H](O)Cn2cc(-c3ccc(CO)cc3)nn2)OC(C(=O)O)=C[C@@H]1O | < -1.5 | – | – | – | – |
| CCCCC(=O)NC[C@@H](O)[C@@H](O)[C@@H]1OC(C(=O)O)=C[C@H](O)[C@H]1NC(C)=O | -1 | – | – | 220 µM | – |
| CC(=O)N[C@H]1[C@H]([C@H](O)[C@H](O)CO)OC(C(=O)O)=C[C@@H]1O [NEU5AC2EN] | < -1.5 | – | – | – | Ki [7]: Not Active |
| CC(=O)N[C@H]1[C@H]([C@H](O)[C@H](O)Cn2cc(-c3ccc(C(=O)O)cc3)nn2)OC(C(=O)O)=C[C@@H]1NC(=N)N | – | 0.61 µM | > 500 µM | 24 µM | – |
